Assay results from ChEMBL document CHEMBL4680114, “Optimization of Potent and Selective Ataxia Telangiectasia-Mutated Inhibitors Suitable for a Proof-of-Concept Study in Huntington's Disease Models” (J Med Chem, 2019).
Values after ≈ are worked out from the molar mass of the structure shown.

Columns and labels:
[1] = Kinetic solubility in pH 7.4 PBS buffer by LC-UV assay; type: physicochemical; conditions: read-out: Kinetic_solubility
Procedure, shortened: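 Compound from a 10 mM DMSO stock diluted to a nominal 200 µM in 0.1 M potassium phosphate/0.8% NaCl pH 7.4 (2% DMSO final), n=2. Shaken 2 h at room temperature, then filtered. Filtrate quantified by LC-UV against 200 µM and 10 µM DMSO standards, with MS peak confirmation.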

[2] = AUC/dose in C57BL/6J mouse plasma at 3 mg/kg, iv administered as single dose by LC-MS/MS analysis; type: ADME, organism-based; conditions: in vivo
Procedure, shortened: (§1)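 Male C57BL/6 mice, single intravenous dose as solution in 10:50:40 DMSO:PEG400:H2O (5 mL/kg). Plasma by cardiac puncture and brain collected at set times, n=3 per time point. LC-MS/MS quantitation with diclofenac IS. Composite non-compartmental parameters from mean concentrations; C0 back-extrapolated from first two points; kel from at least last three concentrations; AUC dose-normalized.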

[3] = AUC/dose in C57BL/6J mouse brain at 3 mg/kg, iv administered as single dose by LC-MS/MS analysis; type: ADME, organism-based; conditions: in vivo; procedure, shortened: as §1
[4] = Volume of distribution at steady state in C57BL/6J mouse at 3 mg/kg, iv administered as single dose by LC-MS/MS analysis; type: ADME, organism-based; conditions: in vivo, read-out: Vdss
Procedure, shortened: (§2)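 Male mice given a single iv dose of 3 mg/kg in 10:50:40 DMSO:PEG400:H2O (5 mL/kg). Plasma (cardiac puncture) and brain collected, n=3 per time point, and measured by LC-MS/MS. Non-compartmental parameters from mean concentrations, with C0 back-extrapolated; AUC by linear trapezoidal method, dose-normalised.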

[5] = Ratio of AUC/dose in brain to plasma of C57BL/6J mouse at 3 mg/kg, iv administered as single dose by LC-MS/MS analysis; type: ADME, organism-based; conditions: brain and plasma, read-out: BPR; procedure, shortened: as §2
[6] = Unbound brain-to-plasma concentration ratio in C57BL/6J mouse at 3 mg/kg, iv administered as single dose by LC-MS/MS analysis; type: ADME, organism-based; conditions: brain and plasma, read-out: K(p,uu,brain)
[7] = AUC/dose in C57BL/6J mouse plasma at 10 mg/kg, po by LC-MS/MS analysis; type: ADME, organism-based; conditions: in vivo
Procedure, shortened: (§3)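 Male C57BL/6 mice, single oral dose as fine suspension in 10% or 20% hydroxypropyl-beta-cyclodextrin in water (10 mL/kg). Terminal cardiac-puncture plasma and saline-rinsed brain, n=3 per time point; brain homogenized in acetonitrile:water 3:1. LC-MS/MS with diclofenac IS; LLOQ 6 nM plasma, 21 nM brain. Composite non-compartmental analysis of mean concentrations; AUC normalized to actual dose.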

[8] = Oral bioavailability in C57BL/6J mouse plasma at 10 mg/kg by LC-MS/MS analysis; type: ADME, organism-based
Procedure, shortened: (§4)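 Male mice given a single oral dose of 10, 30 or 100 mg/kg as a fine suspension in 10% or 20% hydroxypropyl-β-cyclodextrin (10 mL/kg). Plasma and brain collected (n=3/time point) and measured by LC-MS/MS. Non-compartmental analysis on mean concentrations; AUC dose-normalised. %F = normalised po AUCinf / normalised iv AUCinf.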

[9] = Cmax/dose in C57BL/6J mouse plasma at 10 mg/kg, po by LC-MS/MS analysis; type: ADME, organism-based; conditions: in vivo; procedure, shortened: as §3
[10] = Tmax in C57BL/6J mouse plasma at 10 mg/kg, po by LC-MS/MS analysis; type: ADME, organism-based; procedure, shortened: as §4
[11] = AUC/dose in C57BL/6J mouse plasma at 30 mg/kg, po by LC-MS/MS analysis; type: ADME, organism-based; conditions: in vivo; procedure, shortened: as §3
[12] = Oral bioavailability in C57BL/6J mouse plasma at 30 mg/kg by LC-MS/MS analysis; type: ADME, organism-based; procedure, shortened: as §4
[13] = Cmax/dose in C57BL/6J mouse plasma at 30 mg/kg, po by LC-MS/MS analysis; type: ADME, organism-based; conditions: in vivo; procedure, shortened: as §3
[14] = Tmax in C57BL/6J mouse plasma at 30 mg/kg, po by LC-MS/MS analysis; type: ADME, organism-based; procedure, shortened: as §4
[15] = AUC/dose in C57BL/6J mouse plasma at 100 mg/kg, po by LC-MS/MS analysis; type: ADME, organism-based; conditions: in vivo; procedure, shortened: as §3
[16] = Oral bioavailability in C57BL/6J mouse plasma at 100 mg/kg by LC-MS/MS analysis; type: ADME, organism-based; procedure, shortened: as §4
[17] = Cmax/dose in C57BL/6J mouse plasma at 100 mg/kg, po by LC-MS/MS analysis; type: ADME, organism-based; conditions: in vivo; procedure, shortened: as §3
[18] = Tmax in C57BL/6J mouse plasma at 100 mg/kg, po by LC-MS/MS analysis; type: ADME, organism-based; procedure, shortened: as §4
[19] = AUC/dose in C57BL/6J mouse brain at 10 mg/kg, po by LC-MS/MS analysis; type: ADME, organism-based; conditions: in vivo; procedure, shortened: as §3
[20] = Cmax/dose in C57BL/6J mouse brain at 10 mg/kg, po by LC-MS/MS analysis; type: ADME, organism-based; conditions: in vivo; procedure, shortened: as §3
[21] = Tmax in C57BL/6J mouse brain at 10 mg/kg, po by LC-MS/MS analysis; type: ADME, organism-based; procedure, shortened: as §4
[22] = Ratio of AUC/dose in brain to plasma of C57BL/6J mouse at 10 mg/kg, po administered as single dose by LC-MS/MS analysis; type: ADME, organism-based; conditions: brain and plasma, read-out: BPR; procedure, shortened: as §4
[23] = Unbound brain-to-plasma concentration ratio in C57BL/6J mouse at 10 mg/kg, po administered as single dose by LC-MS/MS analysis; type: ADME, organism-based; conditions: brain and plasma, read-out: K(p,uu,brain)
[24] = AUC/dose in C57BL/6J mouse brain at 30 mg/kg, po by LC-MS/MS analysis; type: ADME, organism-based; conditions: in vivo; procedure, shortened: as §3
[25] = Cmax/dose in C57BL/6J mouse brain at 30 mg/kg, po by LC-MS/MS analysis; type: ADME, organism-based; conditions: in vivo; procedure, shortened: as §3
[26] = Tmax in C57BL/6J mouse brain at 30 mg/kg, po by LC-MS/MS analysis; type: ADME, organism-based; procedure, shortened: as §4
[27] = Ratio of AUC/dose in brain to plasma of C57BL/6J mouse at 30 mg/kg, po administered as single dose by LC-MS/MS analysis; type: ADME, organism-based; conditions: brain and plasma, read-out: BPR; procedure, shortened: as §4
[28] = Unbound brain-to-plasma concentration ratio in C57BL/6J mouse at 30 mg/kg, po administered as single dose by LC-MS/MS analysis; type: ADME, organism-based; conditions: brain and plasma, read-out: K(p,uu,brain)
[29] = AUC/dose in C57BL/6J mouse brain at 100 mg/kg, po by LC-MS/MS analysis; type: ADME, organism-based; conditions: in vivo; procedure, shortened: as §3
[30] = Cmax/dose in C57BL/6J mouse brain at 100 mg/kg, po by LC-MS/MS analysis; type: ADME, organism-based; conditions: in vivo; procedure, shortened: as §3
[31] = Tmax in C57BL/6J mouse brain at 100 mg/kg, po by LC-MS/MS analysis; type: ADME, organism-based; procedure, shortened: as §4
[32] = Ratio of AUC/dose in brain to plasma of C57BL/6J mouse at 100 mg/kg, po administered as single dose by LC-MS/MS analysis; type: ADME, organism-based; conditions: brain and plasma, read-out: BPR; procedure, shortened: as §4
[33] = Unbound brain-to-plasma concentration ratio in C57BL/6J mouse at 100 mg/kg, po administered as single dose by LC-MS/MS analysis; type: ADME, organism-based; conditions: brain and plasma, read-out: K(p,uu,brain)

Q: For `COc1ccc2c(c1)Cc1cccc(-c3cc(=O)cc(N4CCOCC4)o3)c1S2`, which solubility kinetic [1] is on record?
A: 11 µg/mL (≈ 27 µM)

Q: What about the AUC/dose [2] of the same compound?
A: 2700 nM·kg·h/mg

Q: What about the AUC/dose [3] of the same compound?
A: 3500 nM·kg·h/mg

Q: And the Vd [4]?
A: 1.6 L/kg

Q: And the Kp [5]?
A: 1.3

Q: What about the Kp uu [6] of the same compound?
A: 0.44

Q: And the AUC/dose [7]?
A: 2400 nM·kg·h/mg

Q: What about the bioavailability [8] of the same compound?
A: 89%

Q: What about the Cmax/dose [9] of the same compound?
A: 850 nM·kg/mg

Q: What about the Tmax [10] of the same compound?
A: 60 min

Q: What about the AUC/dose [11] of the same compound?
A: 3000 nM·kg·h/mg

Q: What about the bioavailability [12] of the same compound?
A: 111%

Q: And the Cmax/dose [13]?
A: 890 nM·kg/mg

Q: What about the Tmax [14] of the same compound?
A: 15 min

Q: What about the AUC/dose [15] of the same compound?
A: 1800 nM·kg·h/mg

Q: What about the bioavailability [16] of the same compound?
A: 67%

Q: What about the Cmax/dose [17] of the same compound?
A: 450 nM·kg/mg

Q: And the Tmax [18]?
A: 15 min

Q: What about the AUC/dose [19] of the same compound?
A: 3200 nM·kg·h/mg

Q: What about the Cmax/dose [20] of the same compound?
A: 950 nM·kg/mg

Q: What about the Tmax [21] of the same compound?
A: 60 min

Q: What about the Kp [22] of the same compound?
A: 1.3

Q: What about the Kp uu [23] of the same compound?
A: 0.45

Q: What about the AUC/dose [24] of the same compound?
A: 3300 nM·kg·h/mg

Q: And the Cmax/dose [25]?
A: 880 nM·kg/mg

Q: And the Tmax [26]?
A: 30 min

Q: What about the Kp [27] of the same compound?
A: 1.1

Q: And the Kp uu [28]?
A: 0.37

Q: And the AUC/dose [29]?
A: 2600 nM·kg·h/mg

Q: What about the Cmax/dose [30] of the same compound?
A: 850 nM·kg/mg

Q: What about the Tmax [31] of the same compound?
A: 60 min

Q: What about the Kp [32] of the same compound?
A: 1.4

Q: What about the Kp uu [33] of the same compound?
A: 0.49
